What was measured:
HCT116 cells = experiment: FACS cell cycle analysis in HCT116 cells; type: cell-based, human; settings: 48 h, 500 nM compound
BRD4 = BRD4 (Homo sapiens, UniProt O60885); experiment: Biochemical assay BRD4
HEK293 = experiment: Cell Titer Glo cell viability assay HEK293; type: cell-based; settings: Homo sapiens, HEK293, 72 h, read-out: HEK293 IC50
In short: (§1)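 Cells from a human cancer line panel were treated with the test compound across a dose-response series.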

[1] = target: T1, recombinant purified Aurora A protein (Homo sapiens, UniProt O14965); experiment: LC-MS/MS covalent labeling of recombinant Aurora A; type: binding; settings: compound at 10 fold excess with recombinant purified Aurora A
T1 sequence (O14965 1-403): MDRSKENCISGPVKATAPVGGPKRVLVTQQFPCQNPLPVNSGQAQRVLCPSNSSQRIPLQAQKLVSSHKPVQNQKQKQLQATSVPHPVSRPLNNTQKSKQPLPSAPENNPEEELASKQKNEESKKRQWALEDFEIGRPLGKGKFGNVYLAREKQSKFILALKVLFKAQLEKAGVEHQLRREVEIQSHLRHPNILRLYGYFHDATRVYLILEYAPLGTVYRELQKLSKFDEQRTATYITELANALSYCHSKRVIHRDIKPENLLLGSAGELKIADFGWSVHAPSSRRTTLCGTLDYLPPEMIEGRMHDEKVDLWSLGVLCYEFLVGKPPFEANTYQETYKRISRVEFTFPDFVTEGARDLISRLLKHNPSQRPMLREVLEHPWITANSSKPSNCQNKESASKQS

Jurkat cells = experiment: Anti-proliferative activity in Jurkat cells; type: cell-based; settings: Homo sapiens, read-out: IC50 (cytotoxic, anti-proliferative activity)
LRRK2 = LRRK2 (Homo sapiens, UniProt Q5S007); experiment: Biochemical assay LRRK2
PC3 = experiment: Cell Titer Glo cell viability assay PC3; type: cell-based; settings: Homo sapiens, PC-3, 72 h, read-out: PC3 IC50
In short: as §1

[2] = test system: panel of 468 human wild-type and mutant kinases; experiment: KINOMEscan kinase profiling, panel of 468 kinases; type: binding; settings: KINOMEscan at 1 μM compound concentration
ABL1 Y253F = ABL1 Y253F (Homo sapiens, UniProt P00519, Y253F); experiment: Biochemical kinase assay ABL1 Y253F
HCT116 = experiment: Cell Titer Glo cell viability assay HCT116; type: cell-based; settings: Homo sapiens, HCT-116, 72 h, read-out: HCT116 IC50
In short: as §1

Chain of LRRK2 (Q5S007 whole entry, species assumed): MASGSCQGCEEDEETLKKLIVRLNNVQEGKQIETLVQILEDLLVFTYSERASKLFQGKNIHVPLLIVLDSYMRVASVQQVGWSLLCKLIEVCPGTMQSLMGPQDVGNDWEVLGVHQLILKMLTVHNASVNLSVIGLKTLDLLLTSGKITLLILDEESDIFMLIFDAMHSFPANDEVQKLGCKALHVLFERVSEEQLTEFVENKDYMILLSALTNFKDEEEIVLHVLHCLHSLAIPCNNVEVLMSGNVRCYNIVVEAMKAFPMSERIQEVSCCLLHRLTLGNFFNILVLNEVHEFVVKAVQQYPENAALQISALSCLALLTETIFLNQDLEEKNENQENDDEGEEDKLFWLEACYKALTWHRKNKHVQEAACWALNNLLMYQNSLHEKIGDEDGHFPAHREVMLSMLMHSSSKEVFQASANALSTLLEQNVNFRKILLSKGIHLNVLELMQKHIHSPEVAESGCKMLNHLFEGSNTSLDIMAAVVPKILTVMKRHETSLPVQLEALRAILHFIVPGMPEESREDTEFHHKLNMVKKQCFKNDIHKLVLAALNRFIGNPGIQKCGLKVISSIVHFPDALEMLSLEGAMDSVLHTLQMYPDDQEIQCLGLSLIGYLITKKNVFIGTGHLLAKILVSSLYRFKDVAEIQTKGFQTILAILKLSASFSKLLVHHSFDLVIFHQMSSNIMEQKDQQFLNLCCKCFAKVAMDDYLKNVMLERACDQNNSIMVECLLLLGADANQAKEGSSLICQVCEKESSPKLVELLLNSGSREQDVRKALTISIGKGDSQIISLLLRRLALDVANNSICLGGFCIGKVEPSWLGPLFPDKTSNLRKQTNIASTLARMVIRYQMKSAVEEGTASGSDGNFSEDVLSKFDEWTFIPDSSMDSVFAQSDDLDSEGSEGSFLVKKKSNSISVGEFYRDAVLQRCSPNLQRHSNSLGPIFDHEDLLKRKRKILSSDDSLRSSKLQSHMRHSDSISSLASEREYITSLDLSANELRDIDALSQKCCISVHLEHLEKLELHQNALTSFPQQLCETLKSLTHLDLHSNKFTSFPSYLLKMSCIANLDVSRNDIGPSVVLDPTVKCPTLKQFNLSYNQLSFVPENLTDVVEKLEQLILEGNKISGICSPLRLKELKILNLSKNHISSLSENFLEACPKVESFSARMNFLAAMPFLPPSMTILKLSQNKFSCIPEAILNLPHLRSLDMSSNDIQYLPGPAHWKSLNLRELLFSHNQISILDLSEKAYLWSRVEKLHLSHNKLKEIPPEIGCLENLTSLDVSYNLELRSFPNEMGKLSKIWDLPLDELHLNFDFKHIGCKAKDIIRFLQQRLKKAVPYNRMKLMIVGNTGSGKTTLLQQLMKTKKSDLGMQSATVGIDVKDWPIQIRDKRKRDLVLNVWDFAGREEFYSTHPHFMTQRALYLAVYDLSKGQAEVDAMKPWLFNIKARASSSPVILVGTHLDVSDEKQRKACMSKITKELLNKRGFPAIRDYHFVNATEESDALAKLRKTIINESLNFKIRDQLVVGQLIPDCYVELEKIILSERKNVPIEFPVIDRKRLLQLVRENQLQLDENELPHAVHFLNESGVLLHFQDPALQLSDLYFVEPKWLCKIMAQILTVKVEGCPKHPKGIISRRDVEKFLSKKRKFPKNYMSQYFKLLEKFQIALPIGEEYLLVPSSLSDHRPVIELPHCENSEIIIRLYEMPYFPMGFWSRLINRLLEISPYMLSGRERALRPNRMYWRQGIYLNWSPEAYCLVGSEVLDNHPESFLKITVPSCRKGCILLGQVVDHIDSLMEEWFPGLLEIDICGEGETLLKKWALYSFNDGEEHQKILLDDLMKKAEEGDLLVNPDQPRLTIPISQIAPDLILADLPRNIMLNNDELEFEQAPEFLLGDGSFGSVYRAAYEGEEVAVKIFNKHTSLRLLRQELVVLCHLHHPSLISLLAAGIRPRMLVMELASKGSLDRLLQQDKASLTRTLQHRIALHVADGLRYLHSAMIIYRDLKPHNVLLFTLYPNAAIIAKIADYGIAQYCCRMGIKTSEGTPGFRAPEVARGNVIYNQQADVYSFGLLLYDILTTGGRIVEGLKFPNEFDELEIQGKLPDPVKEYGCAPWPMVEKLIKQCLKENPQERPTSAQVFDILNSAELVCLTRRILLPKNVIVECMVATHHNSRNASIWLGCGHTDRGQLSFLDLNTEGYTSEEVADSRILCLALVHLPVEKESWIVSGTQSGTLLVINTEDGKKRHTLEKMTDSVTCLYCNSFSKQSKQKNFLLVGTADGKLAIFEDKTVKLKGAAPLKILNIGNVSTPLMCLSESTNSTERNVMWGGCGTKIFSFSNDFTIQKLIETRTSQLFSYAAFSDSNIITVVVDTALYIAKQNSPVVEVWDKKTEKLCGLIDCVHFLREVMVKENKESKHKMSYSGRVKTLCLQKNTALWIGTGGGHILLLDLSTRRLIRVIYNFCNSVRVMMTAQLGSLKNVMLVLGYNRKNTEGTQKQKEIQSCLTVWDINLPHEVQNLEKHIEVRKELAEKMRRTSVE

IC50 (ABL1 Y253F) | IC50 (HCT116) | SMILES | effect on cell cycle (FACS) (HCT116 cells) | activity against BRD4 (BRD4) | IC50 (HEK293) | labeling of Aurora A by LC-MS/MS [1] | IC50 (Jurkat cells) | activity against LRRK2 (LRRK2) | IC50 (PC3) | kinome-wide selectivity [2]
– | – | CCOC(=O)c1[nH]cc2c1NC1=C(C(=O)CCC1)[C@H]2c1cccc(Oc2nc3ccccc3[nH]2)c1 [SAR156497, reference compound] | failed cytokinesis and accumulation of cells that contain 4N DNA (polyploidy) | – | – | – | – | – | – | –
– | – | C=CC(=O)Nc1ccc(C(=O)Nc2ccc(Nc3ncc4c(n3)N(C)c3ccc(C)cc3C(=O)N4C)cc2)cc1 [compound 1] | failed cytokinesis and accumulation of cells that contain 4N DNA (polyploidy) | inactive | 250 ± 48 nM | no labeling | 370 nM | inactive | 990 ± 1500 nM | exclusively on-target activity
> 10000 nM | ~100 nM | CCC(=O)Nc1ccc(C(=O)Nc2ccc(Nc3ncc4c(n3)N(C)c3ccc(C)cc3C(=O)N4C)cc2)cc1 [compound 2] | – | inactive | ~100 nM | – | – | inactive | ~100 nM | –
